Experimental findings from ChEMBL document CHEMBL1142975 (J Med Chem, 2007) are described below.

Activity calls are given as the source filed them. No cut-off for these calls is given here.

Data set [1] deals with Vaccinia virus. The data set can be described thus: Antiviral activity against vaccinia virus IHD-J in BSC40 cells by CPE assay. Type of data set: functional, organism-based. The conditions noted are these: Orthopoxvirus vaccinia, BSC-40.
Data set [2] in a line: Cytotoxicity against vaccinia virus IHD-J infected BSC40 cells. It is filed as cell-based, Macaca mulatta. Particulars: rhesus monkey, BSC-40 cells infected with vaccinia virus IHD-J.
Data set [3] in a line: Metabolic stability in rat Liver S9 fraction. Type of data set: ADME, subcellular. Summed up: (§1)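 Compound was incubated with liver S-9 extracts from each species, with NADPH added. Loss of parent compound was followed by LC/MS and reported as half-life in minutes.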
The nature of data set [4]: Metabolic stability in human Liver S9 fraction. Type of data set: ADME, subcellular. The method in brief:
as §1

The next data set concerns Monkeypox virus. The data set can be described thus: Antiviral activity against monkeypox virus by CPE assay. It is filed as functional, organism-based.
Data set [5] can be described thus: Metabolic stability in dog Liver S9 fraction. It is filed as ADME, subcellular, Canis lupus familiaris. The method in brief: as §1
The test system of data set [6] is Variola virus. The data set can be described thus: Antiviral activity against variola virus BUT virus by CPE assay. It is filed as functional, organism-based.
Data set [7] is described as follows: Metabolic stability in mouse Liver S9 fraction. It is filed as ADME, subcellular. Summed up:
as §1

Data set [8] concerns Variola virus. The data set can be described thus: Antiviral activity against variola virus BSH virus by CPE assay. It is filed as functional, organism-based.
The test system of another data set is Camelpox virus. Kind of data set: Antiviral activity against camelpox virus by CPE assay. It is filed as functional, organism-based.
Data set [9] in a line: Metabolic stability in monkey Liver S9 fraction. It is filed as ADME, subcellular, Macaca mulatta. Particulars: rhesus monkey. The method in brief: as §1
The test system of the next data set is Cowpox virus. The data set can be described thus: Antiviral activity against cowpox virus by CPE assay. Type of data set: functional, organism-based.
The next data set deals with Rotavirus. The data set can be described thus: Antiviral activity against rotavirus by plaque reduction assay. Type of data set: functional, organism-based.
Data set [10] in a line: Clearance in rat at 2 mg/kg, po. Type of data set: ADME, organism-based. Particulars: in vivo. Also noted: dose 2 mg/kg, route oral. Summed up: (§2)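 Rats were dosed orally in 0.75% Methocell/1% Tween vehicle, and a separate intravenous arm was run to derive bioavailability. Plasma concentration–time data gave Tmax, Cmax, AUC, t1/2, clearance, Vss and %F.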
A short description of data set [11]: Tmax in rat at 2 mg/kg, po. Type of data set: ADME, organism-based. Also noted: dose 2 mg/kg, route oral. The conditions noted are these: in vivo. Summed up:
as §2

Data set [12] can be described thus: Cmax in rat at 2 mg/kg, po. Type of data set: ADME, organism-based. The arrangement: dose 2 mg/kg, route oral. Particulars: in vivo. The method in brief: as §2
The next data set has as its system Human alphaherpesvirus 1. Kind of data set: Antiviral activity against HSV1 KOS by plaque reduction assay. The conditions noted are these: Human alphaherpesvirus 1, KOS. It is filed as functional, organism-based. On the technique in general: In a plaque reduction assay, fewer plaques than in the control indicate reduced infectivity or spread.
Data set [13] can be described thus: Oral bioavailability in rat at 2 mg/kg, po. It is filed as ADME, organism-based. The conditions noted are these: in vivo. The method in brief: as §2
The test system of a further data set is Rattus norvegicus. Kind of data set: Volume of distribution at steady state in rat at 2 mg/kg, po. It is filed as ADME, organism-based. Also noted: dose 2 mg/kg, route oral. The conditions noted are these: in vivo. The method in brief: as §2
Data set [14] can be described thus: AUC in rat at 2 mg/kg, po. It is filed as ADME, organism-based. The arrangement: dose 2 mg/kg, route oral. The conditions noted are these: plasma. Summed up: as §2
Data set [15] is described as follows: Half life in rat at 2 mg/kg, po. It is filed as ADME, organism-based. Also noted: dose 2 mg/kg, route oral. The conditions noted are these: in vivo. The method in brief:
as §2

For data set [16], the system named is Respiratory syncytial virus. The data set can be described thus: Antiviral activity against RSV A by plaque reduction assay. Type of data set: functional, organism-based. Particulars: human respiratory syncytial virus.
The test system of a further data set is Cynomolgus monkey. Kind of data set: Toxicity in cynomolgus monkey at 600 mg/kg after 28 days. Type of data set: organism-based, Macaca fascicularis. The arrangement: dose 600 mg/kg. The conditions noted are these: in vivo, 672 h. The method in brief: (§3)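 Animals received 28-day repeat dosing, and the no observable adverse effect level (NOAEL) was determined.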

In a further data set the test system is Mus musculus. The data set can be described thus: Toxicity in mouse at 2000 mg/kg after 28 days. Particulars: in vivo, 672 h. The arrangement: dose 2000 mg/kg. Type of data set: organism-based. Summed up:
as §3

Data set [17] relates to Vaccinia virus. Kind of data set: Antiviral activity assessed as inhibition of extracellular virus formation in vaccinia virus IHD-J infected BSC40 cells at 5 uM after 24 hrs. It is filed as functional, organism-based. The conditions noted are these: Orthopoxvirus vaccinia, BSC-40.
For a further data set, the system named is Human betaherpesvirus 5. The data set can be described thus: Antiviral activity against human cytomegalovirus AD169 by plaque reduction assay. It is filed as functional, organism-based. Particulars: Human betaherpesvirus 5, AD169.
In data set [18] the test system is Bovine viral diarrhea virus 1. The data set can be described thus: Antiviral activity against BVDV NADL by plaque reduction assay. It is filed as functional, organism-based. Particulars: Bovine viral diarrhea virus isolates and strains.

As for `O=C(NN1C(=O)[C@@H]2C3C=CC(C4CC43)[C@@H]2C1=O)c1ccc([N+](=O)[O-])cc1` (stereo partly specified), the EC50 (in general, the concentration giving half of the maximal effect) in the data set on Vaccinia virus [1] turned out to be 20 nM. Further, the CC50 (as a rule, the concentration giving 50% cytotoxicity) in data set [2] is more than 86000 nM.
In the case of `O=C(NN1C(=O)[C@@H]2C3C=CC(C4CC43)[C@@H]2C1=O)c1ccc(Br)cc1` (stereo partly specified), the half-life – broadly, the time in which the quantity being followed falls by half – in data set [3] was more than 3.33 h; in data set [4], 0.95 h; in data set [5], more than 3.33 h; in [7] it was more than 3.33 h; in data set [9], more than 3.33 h. Further, the EC50 with Monkeypox virus was 10 nM; in the data set on Vaccinia virus [1] it was 20 nM; in the data set with Variola virus [6] it was 20 nM; in the data set with Variola virus [8] it was 50 nM; in the data set on Camelpox virus it was 10 nM. Also, in [2], the CC50 is more than 100000 nM.
Take `O=C(NN1C(=O)[C@@H]2C3C=CC(C4CC43)[C@@H]2C1=O)c1ccc(Cl)cc1` (stereo partly specified): the figures for the 50% effective concentration (EC50) in the data set on Vaccinia virus [1] and with Cowpox virus were 20 nM and 770 nM, respectively. In [2], this compound had a CC50 of more than 100000 nM.
The compound `CN(C)c1ccc(C(=O)NN2C(=O)[C@@H]3C4C=CC(C5CC54)[C@@H]3C2=O)cc1` (stereo partly specified) registered an EC50 with Vaccinia virus [1] of 2000 nM. In addition, in [2], the CC50 was more than 100000 nM.
On to `O=C(NN1C(=O)[C@@H]2C3CCC(C4CC43)[C@@H]2C1=O)c1ccc(C(F)(F)F)cc1` (stereo partly specified), for which the EC50 turned out to be 80 nM in the data set on Monkeypox virus; 20 nM with Vaccinia virus [1]; 10 nM with Variola virus [6]; 200 nM in the data set with Variola virus [8]; 30 nM with Camelpox virus. This compound returned a CC50 in data set [2] of more than 100000 nM.
With `O=C(NN1C(=O)[C@@H]2C3C=CC(C4CC43)[C@@H]2C1=O)c1ccccc1Br` (stereo partly specified), the EC50 with Monkeypox virus is 3600 nM; in the data set with Vaccinia virus [1], 2300 nM; in the data set on Variola virus [6] it was 1400 nM; in the data set with Variola virus [8] it was 3300 nM; in the data set on Camelpox virus it was 3800 nM. The CC50 in data set [2] is more than 100000 nM.
Consider `O=C(NN1C(=O)[C@@H]2C3C=CC(C4CC43)[C@@H]2C1=O)c1cccc(Cl)c1` (stereo partly specified), for which the EC50 was 40 nM in the data set on Vaccinia virus [1] and 600 nM in the data set on Cowpox virus. The compound further showed a CC50 in data set [2] of more than 100000 nM.
The compound `Cn1cccc1C(=O)NN1C(=O)[C@@H]2C3C=CC(C4CC43)[C@@H]2C1=O` (stereo partly specified) returned an EC50 in the data set on Vaccinia virus [1] of 15800 nM. This compound showed a CC50 in data set [2] of more than 100000 nM.
As to `O=C(NN1C(=O)[C@@H]2C3C=CC(C4CC43)[C@@H]2C1=O)c1ccncc1` (stereo partly specified), the EC50 was found to be 150 nM with Monkeypox virus; 500 nM in the data set with Vaccinia virus [1]; 220 nM in the data set with Variola virus [6]; 400 nM in the data set with Variola virus [8]; 110 nM in the data set on Camelpox virus. Moreover, the CC50 in [2] was more than 100000 nM.
Turning to `Nc1ccc(C(=O)NN2C(=O)[C@@H]3C4C=CC(C5CC54)[C@@H]3C2=O)cc1` (stereo partly specified), in the data set on Vaccinia virus [1], the EC50 is 7700 nM. Besides, the CC50 in [2] was more than 92000 nM.
In the data set with Vaccinia virus [1], `COc1ccc(C(=O)NN2C(=O)[C@@H]3C4C=CC(C5CC54)[C@@H]3C2=O)cc1` (stereo partly specified) came in with an EC50 of 2200 nM. The compound further gave a CC50 in data set [2] of more than 100000 nM.
In the same order, the values of `O=C(NN1C(=O)[C@@H]2C3C=CC(C4CC43)[C@@H]2C1=O)c1cccnc1` (stereo partly specified) are 740 nM and more than 100000 nM.
In the case of `O=C(NN1C(=O)[C@@H]2C3C=CC(C4CC43)[C@@H]2C1=O)c1ccccc1Cl` (stereo partly specified), the results for the EC50 in the data set with Vaccinia virus [1] and in the data set with Cowpox virus were 3000 nM and more than 20000 nM, respectively. Moreover, the 50% cytotoxic concentration (CC50) in data set [2] was more than 100000 nM.
As to `O=C(NN1C(=O)[C@@H]2C3C=CC(C4CC43)[C@@H]2C1=O)c1ccccn1` (stereo partly specified), the EC50 with Monkeypox virus was more than 16000 nM; with Vaccinia virus [1] it was more than 20000 nM; in the data set with Variola virus [6], 10000 nM; in the data set with Variola virus [8], more than 20000 nM; in the data set on Camelpox virus, 4200 nM. Further, in data set [2], the CC50 is more than 100000 nM.
Regarding `Cc1cc(C(=O)NN2C(=O)[C@@H]3C4C=CC(C5CC54)[C@@H]3C2=O)[nH]n1` (stereo partly specified), the EC50 in the data set on Vaccinia virus [1] was 7100 nM. The CC50 in data set [2] was more than 100000 nM.
For the compound `O=C(NN1C(=O)[C@@H]2C3C=CC(C4CC43)[C@@H]2C1=O)c1ccc(C(F)(F)F)cc1` (stereo partly specified), the EC50 in the data set on Rotavirus was more than 40000 nM; in the data set on Monkeypox virus it was 10 nM; with Vaccinia virus [1], 40 nM; in the data set with Human alphaherpesvirus 1, more than 40000 nM; with Variola virus [6], 20 nM; in the data set with Variola virus [8], 50 nM. Further, the EC50 was 10 nM in the data set with Camelpox virus, more than 40000 nM in data set [16], more than 40000 nM in the data set on Human betaherpesvirus 5 and more than 40000 nM in [18]. Further, the half-life was more than 3.33 h in data set [3]; more than 3.33 h in data set [4]; more than 3.33 h in [5]; more than 3.33 h in data set [7]; 4.2 h in [15]; more than 3.33 h in [9]. Besides, in data set [10], the CL/F (usually clearance divided by bioavailability, as obtained after extravascular dosing) is 8.67 mL/min/kg. Besides, the time of peak concentration (Tmax) (in general, the time from dosing to the highest level) in data set [11] is 2.2 h. Moreover, the Cmax (in general, the maximum level reached in the sampled fluid or tissue) in [12] amounted to 920 ng/mL. Also, the bioavailability (as a rule, dose-corrected exposure relative to a reference, in per cent) in data set [13] amounted to 31%. The compound further yielded a CC50 in data set [2] of more than 100000 nM. Also, in the data set with Rattus norvegicus, the Vss was determined as 0.6 L/kg. The AUC – broadly, concentration integrated over time – in [14] was found to be 6100 ng·h/mL. In addition, the Activity entry in the data set on Cynomolgus monkey and in the data set on Mus musculus was “Non-toxic” each time. Also, the result with Vaccinia virus [17] was Active.
The compound `O=C(NN1C(=O)[C@@H]2C3C=CC(C4CC43)[C@@H]2C1=O)c1cccc(Br)c1` (stereo partly specified) displayed a 50% effective concentration (EC50) in the data set with Vaccinia virus [1] of 50 nM. For the same compound, the CC50 in data set [2] was more than 100000 nM.
